NR2E3 ag-1: human photoreceptor-specific nuclear receptor agonism. Q9Y5X4. CHO-S Gal4-NCOR/VP16-NR2E3 two-hybrid, luciferase. inhibition of corepressor binding, % at 3.98 µM. actives 0.35% (n = 360,000);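 active = inhibition above the mean of all tested compounds plus 3 SD, cut at about 70% in these data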;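 note: 0% = DMSO with NR2E3 transfected cells and 100% = cells lacking NR2E3 construct; higher means lower luciferase signal from less NR2E3 corepressor binding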
NR2E3 ag-2: NR2E3 (human) agonism. inhibition of corepressor binding, % at 4.78 µM. actives 0.12% (n = 320,000). GST-NR2E3/biotin-RetCOR TR-FRET, 1536-well;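 active = percent inhibition above the cutoff of mean plus 3 SD of all tested compounds, set per screening campaign, cut at about 20% in these data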;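 note: 0% = DMSO wells and 100% = biotin wells as full block of FRET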
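Material: NR2E3–RetCOR corepressor complex / Amount: 1.35 nM GST-NR2E3 / Medium: Tris pH 7.5 / Compound: single nominal compound dose of 4.8 µM / Incubation: 5 h at 4 °C / Technique: TR-FRET, Eu(K)-anti-GST donor, streptavidin-D2 acceptor, ex 340, em 617/671 nm / Read-out basis: percent loss of FRET ratio relative to control wells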
MC4R antagonist: human MC4R antagonism in cAMP assay | MC4R-expressing cells, MTII-stimulated cAMP, LANCE TR-FRET | inhibition, % at 6.5 µM | actives 0.48% (n = 360,000);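 active = inhibition above its plate's cutoff, the mean of tested wells on that plate plus 3 SD, cut at about 29% in these data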;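 note: 0% = Melanotan II alone and 100% = Melanotan II plus saturating MCL0020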
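system = U2OS cells with stable human MC4R expression | also added = Melanotan II challenge after compound preincubation | dosing = one concentration, 6.5 µM nominal | incubation = compound 30 min, challenge 1 h, detection 1 h | measured by = TR-FRET with Eu-cAMP and labeled anti-cAMP, 671 nm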
Rev-erbA mod: modulators of human Rev-erb alpha DNA binding; AID 1259318; Rev-erbα–FITC-DNA binding, fluorescence polarization, 90 min; activity, % at 10 µM; P20393; actives 0.79% (n = 370,000);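 active = activity above about 14%, limit read from the data; passing the limit was not always enough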;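 note: 0% = DMSO wells with 35 nM protein and 100% = DMSO wells with 750 nM protein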
Target sequence (P20393 whole entry, looked up): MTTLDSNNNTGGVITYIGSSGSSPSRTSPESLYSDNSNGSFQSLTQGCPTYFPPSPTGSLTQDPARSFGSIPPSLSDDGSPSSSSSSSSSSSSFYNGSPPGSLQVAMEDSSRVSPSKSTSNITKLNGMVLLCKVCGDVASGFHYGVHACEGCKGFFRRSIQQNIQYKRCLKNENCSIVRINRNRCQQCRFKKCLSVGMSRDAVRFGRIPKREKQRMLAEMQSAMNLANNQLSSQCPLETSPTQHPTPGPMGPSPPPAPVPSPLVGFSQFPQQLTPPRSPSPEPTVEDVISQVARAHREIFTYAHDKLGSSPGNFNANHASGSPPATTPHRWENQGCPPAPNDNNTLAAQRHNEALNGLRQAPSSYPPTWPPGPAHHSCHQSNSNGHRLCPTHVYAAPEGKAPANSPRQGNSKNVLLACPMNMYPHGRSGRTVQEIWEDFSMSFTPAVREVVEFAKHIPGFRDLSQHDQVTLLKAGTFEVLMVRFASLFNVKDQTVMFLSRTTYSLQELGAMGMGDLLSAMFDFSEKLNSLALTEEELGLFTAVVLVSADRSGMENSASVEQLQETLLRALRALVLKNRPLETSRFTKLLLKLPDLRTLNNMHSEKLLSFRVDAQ
PG9 binder: PG9 antibody binding by small molecule | AID 624416 | inhibition, % at 6.7 µM | actives 0.43% (n = 360,000) | TR-FRET gp120-PG9 antibody binding; in the data active = inhibition above about 8.5%
MC4R ag barr: human MC4R agonism via beta-arrestin; actives 0.98% (n = 360,000); U2OS MC4R beta-arrestin complementation, luminescence; percent of melanotan II response, DMSO zero; P32245; activation, % at 8.9 µM;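 active = activation above a per-plate cutoff, the mean activation of sample wells on that plate plus 3 SD, cut at about 8% in these data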
cAMP nonselect: nonselective cAMP signaling inhibitor, MC4R antagonist counter-screen | inhibition, % at 6.5 µM | shares compounds with MC4R antagonist | AID 602193 | actives 26% (n = 1,600) | parental U2OS, forskolin cAMP, LANCE TR-FRET;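 active = mean inhibition over triplicates above the low-control well mean plus 3 SD, set per campaign, cut at about 13% in these data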;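 note: signal is single emission at 671 nm which falls as cellular cAMP rises; 0% = forskolin-stimulated wells and 100% = buffer without forskolin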
MC4R cAMP antag: human MC4R cAMP antagonism confirmation; actives 27% (n = 1,600); inhibition, % at 6.5 µM; MC4R-expressing cells, MTII-stimulated cAMP, TR-FRET; shares compounds with MC4R antagonist; AID 602195; in the data active = inhibition above about 29%;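 note: 0% = agonist stimulated wells alone and 100% = agonist stimulated wells plus saturating reference antagonist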
An asterisk follows results filed as active; . = no result given. Only some compounds are listed: those with a hit (about 2.7% of all), similar ones and a draw of the others.

SMILES	NR2E3 ag-1	NR2E3 ag-2	MC4R antagonist	Rev-erbA mod	PG9 binder	MC4R ag barr	cAMP nonselect	MC4R cAMP antag
O=C(Nc1cccc(-c2nnc(-c3ccccc3)o2)c1)c1ccco1	-79.4	1.6	6.5	4.2	0.9	-1.9	.	.
COc1ccc(C2c3[nH]c4ccccc4c3CCN2C(=O)c2cn3ccccc3n2)c(F)c1 (centres undefined)	-35.8	1.7	2.9	0.9	-1.4	-2.2	.	.
O=C(Nc1ccc(NC(=O)c2ccc(Cl)cc2Cl)cc1)c1cccs1	-13.9	-0.3	0.3	-0.2	-2.5	3.1	.	.
CCN(CC)C(=O)Cn1cc(S(=O)(=O)CC(=O)Nc2ccc(OC)c(OC)c2)c2ccccc21	4.1	-2.5	19.0	-5.1	-0.4	-0.6	.	.
COc1ccc2oc(C(=O)Nc3ccccn3)c(C)c2c1	-129.9	5.9	-12.9	-4.7	-0.8	-4.2	.	.
O=C(CCN1Cc2ccccc2C1)c1ccc2c(c1)OCCO2	-21.4	3.2	33.5*	10.1	0.9	-3.2	18.4*	31.2*
O=C(Nc1nnc(-c2ccccc2)s1)c1ccccc1F	-126.2	5.0	-4.3	-3.0	-0.4	0.7	.	.
O=C(Cn1ncc(Cl)c(Cl)c1=O)N1CCN(S(=O)(=O)c2ccc3ccccc3c2)CC1	-4.7	16.1	49.6*	1.6	-1.6	-1.1	24.3*	50.8*
CC[N+]1(C)CCC(O)(c2ccc(OC)cc2)C(C(=O)c2ccc(OC)cc2)C1 (centres undefined)	-31.5	.	28.7*	-2.3	1.6	-3.5	17.0*	17.1
COc1ccc(CN2CC(C(=O)NCCCN3CCCC(C)C3)CC2=O)cc1 (centres undefined)	-20.5	0.1	33.7*	-4.8	-0.6	0.1	-1.4	-4.1
COc1ccc(NC(=O)/C(Cl)=C(/Cl)S(=O)(=O)Cc2ccc(C)cc2)cn1	86.2*	.	40.4*	.	.	-3.6	37.7*	37.0*
Cn1c(=O)c2cc(S(=O)(=O)N3CCN(c4ccc(F)cc4)CC3)ccc2n(C)c1=O	.	.	.	-7.5	.	.	.	.
CC(=O)N1CCc2cc(NC(=O)C3(C)CCN3Cc3ccccc3Cl)ccc21 (centres undefined)	-33.4	.	-1.1	-3.6	-1.4	-0.7	.	.
Cc1ccc2c(c1)N(Cc1cccc(Cl)c1)C(=O)c1cccnc1O2	-17.8	3.5	38.8*	2.7	-0.4	2.2	-2.0	-2.1
COc1ccc(C(=O)Nc2ccccc2NC(=O)c2ccc(OC)cc2)cc1	-13.7	1.4	3.1	-3.0	-2.1	-1.4	.	.
NS(=O)(=O)c1ccc(CCNCc2cc(Cl)ccc2OCc2ccccc2)cc1	42.4	2.5	6.8	0.3	-1.0	-0.2	.	.
CCCCOc1c(Br)cc(/C=C2\N=C(C)OC2=O)cc1OCC	-23.1	-1.8	33.3*	4.8	-0.7	-0.9	0.1	-0.1
CCOC(=O)C1=C(COC(=O)CNS(=O)(=O)c2ccc(C)c(C)c2)NC(=O)NC1C (centres undefined)	-50.3	.	30.1*	-4.9	0.2	-1.4	10.0	16.4
CN(C)c1ccc(-n2cccc2/C=C/[N+](=O)[O-])cc1	-2.5	0.5	38.9*	-2.4	-0.2	2.5	8.7	30.8*
CCSC1=C(C#N)C(CC(C)C)C2=C(CCCC2=O)N1 (centres undefined)	7.1	3.0	34.1*	-5.1	-0.7	-2.1	0.5	14.4
CC1CCCN(S(=O)(=O)c2ccc(NC(=O)C3CC(=O)N(c4ccccc4)C3)cc2)C1 (centres undefined)	-1.2	6.1	12.8	6.1	-0.6	-0.5	.	.
O=C(NCc1cccnc1)C1CCCCN1S(=O)(=O)c1ccc(F)cc1 (centres undefined)	-14.3	-3.8	5.4	-4.0	1.4	-1.4	.	.
COc1ccccc1N(C)S(=O)(=O)c1ccc(C(=O)OCC(=O)c2c[nH]c3ccccc23)cc1	-21.1	-0.8	39.2*	-4.9	-2.2	3.6	4.5	5.2
N#Cc1cc2c(ccc3ccccc32)oc1=O	-18.0	3.6	-0.7	0.7	-3.0	-2.4	.	.
O=C(Nc1ccccc1-c1ccccc1)c1ccc(Cl)c([N+](=O)[O-])c1	32.2	0.9	55.7*	2.5	-2.8	0.0	30.9*	74.3*
SMILES	NR2E3 ag-1	NR2E3 ag-2	MC4R antagonist	Rev-erbA mod	PG9 binder	MC4R ag barr	cAMP nonselect	MC4R cAMP antag
CCOC(=O)CSc1nc2c(sc(=S)n2-c2ccc(CC)cc2)c(=O)[nH]1	10.0	-0.9	30.8*	-3.0	-2.2	0.2	3.1	-4.3
NS(=O)(=O)c1ccc(N2N=C(c3ccccc3)CC2c2ccc(Br)cc2)cc1 (centres undefined)	-23.1	.	37.4*	-3.6	3.4	5.0	-12.6	-16.1
CN=C1SC(CC(=O)Nc2ccc(C(C)=O)cc2)C(=O)N1C (centres undefined)	-6.2	3.0	-2.1	-8.7	-2.5	0.6	.	.
O=C(CSc1nnc(-c2ccccc2F)n1C1CCCCC1)N1CCCC1	8.5	1.5	4.7	3.8	1.5	-0.9	.	.
COc1ccc(Nc2nc3cc(C)ccc3cc2C#N)c(OC)c1	-20.2	3.5	-21.6	1.1	-0.5	-2.2	.	.
COC(=O)c1cc2c(c3c4cc(F)ccc4n(C(=O)c4ccccc4)c13)C(=O)N(Cc1ccco1)C2	.	.	.	-11.4	-0.9	.	.	.
c1ccc(Cn2nnc3c(NCC4CCCO4)ncnc32)cc1 (centres undefined)	-45.1	5.9	-1.8	-2.6	0.4	-2.3	.	.
CC1(C(=O)N2CCC(CO)(Cc3cccc(C(F)(F)F)c3)CC2)CC1	-1.0	-0.8	29.8*	3.2	0.8	2.1	-2.1	-17.6
CCOC(=O)c1cnc2ccc(OCC)cc2c1N(C)Cc1ccccc1	-30.6	2.0	30.0*	6.6	-2.2	2.6	0.1	31.4*
COc1ccc(S(=O)(=O)NNC(=O)c2cccs2)cc1	-2.1	1.0	32.5*	-4.2	-2.2	0.1	1.4	-5.4
NC(N)=NS(=O)(=O)c1ccc(N/C=C\C(=O)c2ccncc2)cc1	-9.1	12.1	30.6*	0.5	-1.3	0.0	-3.0	-27.3
COC(=O)c1ccccc1NC(=O)COC(=O)c1cccnc1	1.5	-6.2	5.3	0.9	-0.4	-0.5	.	.
O=C(CN(Cc1ccc(Cl)cc1)C(=O)CNS(=O)(=O)c1ccccc1)NCC1CCCO1 (centres undefined)	4.9	2.7	31.0*	-1.8	-1.4	2.1	0.4	6.3
Cc1ccc(S(=O)(=O)N2CC(O)C[C@H]2C(=O)OCC(=O)c2ccccc2)cc1 (some centres undefined)	-20.9	2.0	19.8	-3.6	-2.0	-1.9	.	.
Cc1cccc(N2C(=O)C(O)=C(C(=O)c3cccs3)C2c2ccccc2)n1 (centres undefined)	-12.2	-0.8	29.9*	-2.3	2.8	-0.9	6.0	16.6
N#C/C(=C\c1ccc(OC(F)F)cc1)C(=O)N1CCCCC1	-6.3	-1.6	31.7*	-3.1	-0.1	-0.4	-4.2	-5.6

Compound activity as filed in PubChem.
